What all share (format): functional
The subject of experiment [1] is Nucleic Acid. The experiment can be described thus: Percent inhibition of DNA synthesis ([Me-3H] thymidine incorporation) at 50 uM concentration. The procedure, abridged:
(§1)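 Balb/c 3T3 cells were grown to confluence in Eagle's MEM with 10% fetal calf serum. They were synchronized in serum-free medium containing 10% spent medium, then stimulated with fresh medium plus 10% FCS, with or without oligonucleotide at a final 5 or 50 μM. At set intervals, duplicate cultures were pulsed 1 h with [3H]thymidine (40 Ci/mmol) and TCA-insoluble cpm counted. % inhibition = 100[1 − treated/control], using cpm summed over the control peak DNA-synthesis period (e.g. 15–16, 17–18, 19–20 h).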

The test system of experiment [2] is Nucleic Acid. Briefly: Percent inhibition of DNA synthesis ([Me-3H] thymidine incorporation) at 5 uM concentration. The gist of the method: as §1
(In general: Dividing cells build labelled thymidine or BrdU into new DNA.)

Experiment [3] in a line: Percent inhibition of protein synthesis ([35S]methionine incorporation) at 50 uM concentration. The procedure, abridged: (§2)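 Confluent Balb/c 3T3 cells were synchronized in methionine-free, serum-free medium containing 10% spent medium. They were then stimulated with fresh methionine-free medium plus 10% fetal calf serum, with or without oligonucleotide at a final 5 or 50 μM. At set intervals, duplicate cultures were pulse-labeled 1 h with [35S]methionine (147 mCi/mmol) and TCA-insoluble cpm measured. % inhibition = 100[1 − treated cpm/untreated cpm].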

Experiment [4] can be described thus: Percent inhibition of protein synthesis ([35S]methionine incorporation) at 5 uM concentration. The gist of the method:
as §2

Broadly, the inhibition is the percentage by which the read-out fell short of the control. Lower therefore signals a weak effect. On to `Nc1ncnc2c1ncn2[C@@H]1O[C@H](COP(=O)(O)O[C@@H]2[C@H](O)[C@@H](COP(=O)(O)O[C@@H]3[C@H](O)[C@@H](COP(=O)(O)O)O[C@H]3n3cnc4c(N)ncnc43)O[C@H]2n2cnc3c(N)ncnc32)[C@@H](O)[C@H]1O`, for which the inhibition in the experiment on Nucleic Acid [1] was found to be 54%; with Nucleic Acid [2], 15%; in experiment [3], 33%; in experiment [4], 0%.

`Nc1ncnc2c1ncn2[C@@H]1O[C@H](COP(=O)(O)O[C@@H]2[C@H](O)[C@@H](COP(=O)(O)O[C@@H]3[C@H](O)[C@@H](CO)O[C@H]3n3cnc4c(N)ncnc43)O[C@H]2n2cnc3c(N)ncnc32)[C@@H](O)[C@H]1O`: the inhibition in the experiment on Nucleic Acid [1] turned out to be 48%; with Nucleic Acid [2], 14%; in experiment [3], 14%; in experiment [4], 0%.

Take `Nc1ncnc2c1ncn2[C@@H]1O[C@H](COP(=O)(O)O[C@@H]2[C@H](O)[C@@H](COP(=O)(O)O[C@@H]3[C@H](O)[C@@H](COP(=O)(O)OP(=O)(O)OP(=O)(O)O)O[C@H]3n3cnc4c(N)ncnc43)O[C@H]2n2cnc3c(N)ncnc32)[C@@H](O)[C@H]1O`: the inhibition was found to be 27% with Nucleic Acid [1], 11% with Nucleic Acid [2], 21% in experiment [3] and 11% in experiment [4].

The record behind these values is ChEMBL document CHEMBL1122405, “Structure--activity relationships for and potentiation of the antimitogenic activity of 2-5A core derived from 2-5A, a mediator of interferon action” (J Med Chem, 1983).
